The values below come from ChEMBL document CHEMBL4118202, “Chiral analogues of (+)-cyclazosin as potent α1B-adrenoceptor selective antagonist” (Bioorg Med Chem, 2018).

The target in experiment [1] is T1, Alpha-1D adrenergic receptor (Rattus norvegicus) (UniProt P23944).
T1 sequence (whole entry): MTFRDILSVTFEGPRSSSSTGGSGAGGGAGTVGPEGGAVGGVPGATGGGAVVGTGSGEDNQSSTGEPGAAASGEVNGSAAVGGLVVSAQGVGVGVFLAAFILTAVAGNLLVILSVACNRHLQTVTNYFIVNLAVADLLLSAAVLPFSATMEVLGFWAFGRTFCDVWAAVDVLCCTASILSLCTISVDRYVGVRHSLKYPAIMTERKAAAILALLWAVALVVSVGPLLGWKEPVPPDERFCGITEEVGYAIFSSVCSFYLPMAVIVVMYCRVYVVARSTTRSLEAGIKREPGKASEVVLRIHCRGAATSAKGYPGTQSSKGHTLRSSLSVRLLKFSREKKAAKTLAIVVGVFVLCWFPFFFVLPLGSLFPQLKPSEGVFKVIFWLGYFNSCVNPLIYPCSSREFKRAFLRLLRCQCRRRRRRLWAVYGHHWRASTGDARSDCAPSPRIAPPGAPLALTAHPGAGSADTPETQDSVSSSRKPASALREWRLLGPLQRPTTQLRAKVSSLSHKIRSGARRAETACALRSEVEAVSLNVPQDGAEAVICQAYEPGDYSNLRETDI
Nature of the experiment: Antagonist activity at alpha1D adrenergic receptor in Wistar rat thoracic aorta assessed as inhibition of noradrenaline-induced contraction measured after 30 mins in presence of cocaine hydrochloride and beta-adrenoceptor blocker propranolol hydrochloride. It is filed as functional. The method, boiled down:
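Helical thoracic aorta strips, endothelium removed (checked by loss of acetylcholine relaxation), in Krebs at 1 g, equilibrated ≥2 h. Isometric cumulative noradrenaline curves at 1 h intervals; the second served as control, the third followed 30 min antagonist.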

Experiment [2] has as its target T2, Alpha-1A adrenergic receptor (Homo sapiens, UniProt P35348).
T2 sequence (P35348 whole entry): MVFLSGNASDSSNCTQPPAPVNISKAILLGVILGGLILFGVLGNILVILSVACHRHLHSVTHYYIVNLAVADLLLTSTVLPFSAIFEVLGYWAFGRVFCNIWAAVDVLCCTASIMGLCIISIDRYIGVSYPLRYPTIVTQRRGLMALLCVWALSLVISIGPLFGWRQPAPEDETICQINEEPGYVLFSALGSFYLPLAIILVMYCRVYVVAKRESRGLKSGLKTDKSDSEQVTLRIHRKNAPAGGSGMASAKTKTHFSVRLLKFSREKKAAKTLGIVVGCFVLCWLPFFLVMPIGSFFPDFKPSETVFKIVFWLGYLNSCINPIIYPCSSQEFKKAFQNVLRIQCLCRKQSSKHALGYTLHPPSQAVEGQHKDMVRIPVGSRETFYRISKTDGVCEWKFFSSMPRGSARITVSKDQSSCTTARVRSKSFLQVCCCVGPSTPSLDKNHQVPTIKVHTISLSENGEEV
Nature of the experiment: Binding affinity to alpha1A adrenergic receptor (unknown origin).

Experiment [3] has as its target T3, Alpha-1B adrenergic receptor (Homo sapiens, UniProt P35368).
T3 sequence (P35368 whole entry): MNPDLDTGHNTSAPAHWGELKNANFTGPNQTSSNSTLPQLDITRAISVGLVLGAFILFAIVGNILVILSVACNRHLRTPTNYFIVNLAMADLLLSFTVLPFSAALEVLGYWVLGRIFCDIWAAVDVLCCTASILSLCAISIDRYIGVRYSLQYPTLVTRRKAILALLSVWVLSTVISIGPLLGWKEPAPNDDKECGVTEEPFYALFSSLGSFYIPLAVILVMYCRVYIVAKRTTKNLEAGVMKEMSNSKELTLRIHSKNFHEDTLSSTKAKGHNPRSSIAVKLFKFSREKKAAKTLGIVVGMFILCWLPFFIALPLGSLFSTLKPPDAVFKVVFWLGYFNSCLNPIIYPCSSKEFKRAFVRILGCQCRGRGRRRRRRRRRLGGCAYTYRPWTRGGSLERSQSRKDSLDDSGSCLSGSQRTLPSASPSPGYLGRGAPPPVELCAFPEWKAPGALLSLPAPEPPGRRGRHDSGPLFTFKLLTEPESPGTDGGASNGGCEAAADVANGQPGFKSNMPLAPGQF
Briefly: Binding affinity to alpha1B adrenergic receptor (unknown origin).

Experiment [4] concerns the target T4, Alpha-1D adrenergic receptor (Homo sapiens, UniProt P25100).
T4 sequence (P25100 whole entry): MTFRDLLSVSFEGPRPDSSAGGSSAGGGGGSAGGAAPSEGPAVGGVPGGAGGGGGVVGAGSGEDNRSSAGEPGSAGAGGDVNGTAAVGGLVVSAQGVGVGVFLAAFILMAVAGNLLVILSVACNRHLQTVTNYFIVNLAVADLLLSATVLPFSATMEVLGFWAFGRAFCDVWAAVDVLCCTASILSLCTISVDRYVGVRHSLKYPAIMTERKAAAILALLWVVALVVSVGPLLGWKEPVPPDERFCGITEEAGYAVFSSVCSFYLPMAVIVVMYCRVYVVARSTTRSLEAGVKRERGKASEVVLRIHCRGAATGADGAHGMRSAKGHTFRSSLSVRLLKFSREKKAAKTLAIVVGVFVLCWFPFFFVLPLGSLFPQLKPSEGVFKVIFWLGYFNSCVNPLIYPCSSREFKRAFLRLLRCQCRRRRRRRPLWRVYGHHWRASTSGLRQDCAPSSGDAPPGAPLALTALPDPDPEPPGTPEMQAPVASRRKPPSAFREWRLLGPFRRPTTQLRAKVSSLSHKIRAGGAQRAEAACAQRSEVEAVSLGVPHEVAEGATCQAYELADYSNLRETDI
Briefly: Binding affinity to alpha1D adrenergic receptor (unknown origin).

The species named for experiment [5] is Homo sapiens. Nature of the experiment: Selectivity ratio of compound effect for alpha1B adrenergic receptor (unknown origin) to compound effect for alpha1A adrenergic receptor (unknown origin).
Experiment [6] is filed under the species Homo sapiens. Briefly: Selectivity ratio of compound effect for alpha1B adrenergic receptor (unknown origin) to compound effect for alpha1D adrenergic receptor (unknown origin).
Experiment [7] is filed under the species Homo sapiens. Briefly: Selectivity ratio of compound effect for alpha1D adrenergic receptor (unknown origin) to compound effect for alpha1A adrenergic receptor (unknown origin).

By pKb is commonly meant the Kb on a negative log10 scale, so that one unit is a factor of ten. The term Ki denotes the equilibrium dissociation constant of an inhibitor or competing ligand from its target. On to `COc1cc2nc(N3CCN(C(=O)C4COc5ccccc5O4)[C@H]4CCCC[C@H]43)nc(N)c2cc1OC` (single isomer, unassigned; (-)) [CYCLODOXAZOSIN], for which the pKb in experiment [1] amounted to 7.1. Besides, the figures for the inhibition constant (Ki) in experiment [2], in experiment [3] and in experiment [4] were 3.39 nM, 1.41 nM and 3.89 nM, respectively. For the same compound, the Selectivity ratio in the experiment filed under Homo sapiens [5] stood at 2; in the experiment filed under Homo sapiens [6], 3; in the experiment filed under Homo sapiens [7], 1.
In the case of `CCCN(CCC)c1nc(N2CCN(C(=O)c3ccco3)[C@H]3CCCC[C@H]32)nc2cc(OC)c(OC)cc12`, in experiment [1], the pKb was determined as 6.22.
